# The list is not random: actives were taken first. Their share in the collection is about 2.4%.
# SUMO HTRF inh = inhibitors of human SUMOylation (UBC9); P63279; 290,000 compounds, 0.36% hits; inhibition, % at 35 µM; HTRF SUMOylation assay, SAE1/SAE2 + UBC9, in vitro; in the data active = inhibition above about 50%, passing the limit was not always enough; inconclusive = no clear call, values can overlap the other calls
# HKDC1 inhibitor = blocks human hexokinase HKDC1 activity; Q2TB90; recombinant HKDC1, G6PDH/diaphorase resazurin coupled fluorescence; inhibition, % at 20 µM; 340,000 compounds, 0.16% hits;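 active = inhibition above about 35% when tested at 20 µM, limit read from the data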;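 note: plate controls were DMSO wells with enzyme for no effect and DMSO wells lacking enzyme for full effect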
# Target sequence (Q2TB90 whole entry, looked up): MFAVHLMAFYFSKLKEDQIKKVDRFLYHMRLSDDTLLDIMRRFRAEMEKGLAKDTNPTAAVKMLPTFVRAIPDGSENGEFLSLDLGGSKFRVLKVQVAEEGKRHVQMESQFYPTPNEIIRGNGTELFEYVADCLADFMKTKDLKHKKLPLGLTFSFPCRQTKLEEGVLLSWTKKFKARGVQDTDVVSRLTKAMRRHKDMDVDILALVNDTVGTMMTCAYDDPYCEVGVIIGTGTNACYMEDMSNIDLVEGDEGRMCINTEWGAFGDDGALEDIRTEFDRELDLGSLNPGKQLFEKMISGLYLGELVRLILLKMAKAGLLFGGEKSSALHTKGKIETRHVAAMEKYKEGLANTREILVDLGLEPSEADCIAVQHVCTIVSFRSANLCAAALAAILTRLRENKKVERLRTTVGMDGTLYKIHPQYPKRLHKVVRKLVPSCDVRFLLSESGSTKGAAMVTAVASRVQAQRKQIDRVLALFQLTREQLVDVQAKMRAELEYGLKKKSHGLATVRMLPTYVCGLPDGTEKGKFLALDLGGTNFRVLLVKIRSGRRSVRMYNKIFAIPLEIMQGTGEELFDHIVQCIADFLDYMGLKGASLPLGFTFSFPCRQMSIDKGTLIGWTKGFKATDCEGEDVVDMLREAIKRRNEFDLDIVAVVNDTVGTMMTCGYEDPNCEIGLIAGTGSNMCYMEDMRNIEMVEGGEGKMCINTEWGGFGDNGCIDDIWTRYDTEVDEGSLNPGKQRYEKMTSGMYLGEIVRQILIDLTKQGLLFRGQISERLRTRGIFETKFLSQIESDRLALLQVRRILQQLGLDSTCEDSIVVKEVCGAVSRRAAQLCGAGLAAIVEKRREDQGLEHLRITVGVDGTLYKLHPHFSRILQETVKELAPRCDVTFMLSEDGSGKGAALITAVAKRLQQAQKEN
#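 Assay system – recombinant HKDC1 (HK5) hexokinase enzyme, produced in-house · Input – HKDC1 at 5 µg/mL · Reagent – glucose plus 1 mM ATP as hexokinase substrates · Timing – 90 min reaction incubation at room temperature, dark · Measured by – G6PDH/diaphorase-coupled fluorescence, 1 mM NADP, 100 µM resazurin, 525/613 nm · Benchmarks – DMSO-enzyme wells negative, buffer-substituted wells positive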
# PfM18AAP inh-1 = blocks P. falciparum M18 aspartyl aminopeptidase. recombinant PfM18AAP, H-Glu-NHMec fluorogenic cleavage. inhibition, % at 7.35 µM. 290,000 compounds, 1.2% hits;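 active = inhibition above the campaign mean inhibition over all tested compounds plus 3 SD, cut at about 28% in these data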;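 note: 0% = plate median of test compound wells and 100% = 2 mM ZnCl2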
# APOBEC3G inh = inhibitors of human APOBEC3G DNA deaminase. recombinant A3G, ssDNA deamination FAM/TAMRA fluorescence. inhibition, % at 20 µM. Q9HC16. 330,000 compounds, 0.28% hits. AID 493012;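 active = inhibition of at least 40% at 20 µM, with no more than 30% in the related APOBEC3A deaminase screen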;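 note: plate controls were DMSO wells with A3G for no effect and wells lacking A3G enzyme for full effect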
# PfGluPho inh = PfG6PD (Plasmodium falciparum) enzyme inhibition | AID 504690 | PfGluPho enzyme, NADPH resazurin-diaphorase fluorescence | inhibition, % at 20 µM | 350,000 compounds, 0.78% hits;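 active = inhibition reaching at least a set limit at 20 µM in the primary screen, cut at about 59% in these data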;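 note: 0% = DMSO wells with substrate and 100% = DMSO wells lacking glucose-6-phosphate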
# A3A deaminase = inhibitors of human APOBEC3A DNA deaminase. P31941. recombinant A3A, FAM/TAMRA ssDNA deamination fluorescence. inhibition, % at 20 µM. 330,000 compounds, 0.41% hits. AID 493011;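 active = at least 40% inhibition at 20 µM here, with at most 30% in a related deaminase screen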;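 note: plate controls were A3A with DMSO for no effect and wells lacking A3A enzyme for full effect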
# PfM18AAP inh-2 = PfM18AAP inhibition, confirmation. shares compounds with PfM18AAP inh-1. recombinant PfM18AAP, H-Glu-NHMec fluorogenic cleavage. inhibition, % at 7.35 µM. 2,400 compounds, 28% hits. AID 2170;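 active = mean inhibition over replicate wells above the hit cutoff set for the earlier primary screen, cut at about 29% in these data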;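 note: 0% = median of test compound wells and 100% = 2 mM ZnCl2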
# CTSL1 confirm = Cathepsin L (human) inhibition, confirmation; 2,400 tested, under 10 active; purified cathepsin L1, Z-Leu-Arg-MCA fluorescence; inhibition, % at 5.96 µM; AID 2178; shares compounds with PfM18AAP inh-1;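 active = average inhibition across replicates above the hit cutoff set in the earlier primary screen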;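 note: 0% = median of test compound wells and 100% = Z-Phe-Ala-diazomethylketone 1 µM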
# A3G conf = APOBEC3G (human) deaminase inhibition, confirmed; shares compounds with APOBEC3G inh; recombinant A3G ssDNA deaminase, UDG/FAM-TAMRA fluorescence; inhibition, % at 20 µM; 890 compounds, 72% hits; AID 493152;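 active = inhibition reaching a set limit in any replicate at 20 µM, the limit being 80% of the first screen's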
# UDG A3G counter = counter-screen for APOBEC3G inhibitors: E. coli UDG; 710 tested, under 10 active; shares compounds with APOBEC3G inh; AID 504715; UDG counterscreen, FAM/TAMRA oligo fluorescence; inhibition, % at 20 µM;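 active = compounds giving 40% or more inhibition at 20 µM in any one of the three replicates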;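 note: plate controls were DMSO wells with UDG and oligo for no effect and DMSO wells lacking both for full effect; inhibitors lower the FAM signal released by uracil excision and alkaline cleavage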
# HKDC1 act conf = confirmation of human HKDC1 activators | inhibition, % at 20 µM | AID 504708 | recombinant HKDC1, G6PDH/diaphorase resazurin fluorescence; stronger effect = lower value | 740 compounds, 14% hits | shares compounds with HKDC1 inhibitor;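 active = inhibition at or below a set negative limit, negative inhibition meaning the enzyme was activated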
# PfG6PD confirm = confirmation of Plasmodium falciparum G6PD inhibitors; shares compounds with PfGluPho inh; recombinant PfGluPho, NADPH-diaphorase-resazurin fluorescence; inhibition, % at 20 µM; 2,400 compounds, 34% hits;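 active = inhibition of at least 50% at 20 µM in any single replicate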;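 note: 0% = DMSO with substrate and 100% = DMSO lacking glucose-6-phosphate substrate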
# Diaphorase 10uM = counter-screen for P. falciparum G6PD inhibitors: diaphorase inhibitors, oxidizers; diaphorase-coupled resazurin reduction, fluorescence, NADPH 10 uM; 820 compounds, 39% hits; inhibition, % at 20 µM; shares compounds with PfGluPho inh;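 active = average inhibition reaching 50% or more with the compound at 20 µM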;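 note: resorufin red fluorescence formed as diaphorase reduces resazurin using NADPH; 0% = DMSO with enzyme and 100% = DMSO without enzyme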
# Diaph ctr 30uM = inhibits diaphorase or oxidizes, flagging false PfG6PD hits; Diaphorase/resazurin coupled assay, resorufin fluorescence, 30 uM NADPH; AID 504863; 820 compounds, 29% hits; shares compounds with PfGluPho inh; inhibition, % at 20 µM;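 active = inhibition averaging 50% or more, tested at 20 µM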;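 note: 0% = DMSO with enzyme and 100% = DMSO wells lacking diaphorase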
# Starred values were filed as active, the others as inactive; ? = inconclusive; . = no result given.
SMILES,SUMO HTRF inh,HKDC1 inhibitor,PfM18AAP inh-1,APOBEC3G inh,PfGluPho inh,A3A deaminase,PfM18AAP inh-2,CTSL1 confirm,A3G conf,UDG A3G counter,others
CN1/C(=C\C(=O)c2cccs2)Sc2ccccc21,10,-1,54*,3,105*,-2,-47,-4,.,.,PfG6PD confirm=62*;Diaphorase 10uM=41;Diaph ctr 30uM=35
COc1ccc(Cl)cc1NC(=S)N(Cc1ccc(C(=O)O)cc1)Cc1ccc(OC)c(OC)c1,11,-5,7,-4,3,-3,.,.,.,.,
Nn1c(Cc2cccc3ccccc23)n[nH]c1=S,-6,-10,32*,47*,37,-5,-5,2,82*,-2,
CCOc1ccc(C2C=C(c3ccc(F)cc3)Nc3ncnn32)cc1 (stereo not given),45,-2,10,-2,-2,2,.,.,.,.,
Cc1ccc(-c2csc3nc[nH]c(=O)c23)cc1,19,-7,-11,-2,0,0,.,.,.,.,
CC1(C)Cc2c(sc3ncn4c(=S)[nH]nc4c23)CO1,-4,-2,43*,42*,49,0,30*,-1,74*,-3,
COc1cccc(C2C(C(=O)Nc3ccccc3)=C(C)N=c3s/c(=C/c4ccc(OCC(=O)O)cc4)c(=O)n32)c1 (stereo not given),16,4,7,-2,-20,0,.,.,.,.,
O=C(NC1CCCCC1)N1CCN(C2CCCCC2)CC1,9,-7,2,-9,6,2,.,.,.,.,
Cc1cc(C(=O)CSc2nn3c(=O)c(C(C)(C)C)nnc3s2)c(C)n1-c1ccc(F)cc1,-14,11,20,-4,0,-16,.,.,.,.,
CN(c1ccccc1)S(=O)(=O)c1cccc(NC(=O)C2CCCO2)c1 (stereo not given),.,1,.,1,-12,0,.,.,.,.,
Cc1cccn2c(=O)c3cc(C(N)=S)c(=N)n(CCCN4CCOCC4)c3nc12,11,-54,4,16,45,16,.,.,.,.,HKDC1 act conf=-13
C/C(=N\NC(=O)c1cc(-c2cccnc2)nc2ccccc12)c1ccc(O)cc1O,14,-40,-3,-4,-29,7,.,.,.,.,HKDC1 act conf=-3
O=C(CCC(=O)OCC(=O)c1ccc([N+](=O)[O-])cc1)Nc1ccccc1Cl,4,-7,40*,-9,68*,-3,-6,-21,.,.,PfG6PD confirm=54*;Diaphorase 10uM=2;Diaph ctr 30uM=-3
COc1cc(/C=N/N2CCN(Cc3ccc(C)cc3)CC2)cc(OC)c1O,-8,9,47*,54*,79*,1,4,1,-1,.,PfG6PD confirm=16
S=c1[nH]c(-c2ccccc2)cn1/N=C/c1ccncc1,14,2,51*,56*,53,-17,43*,-7,71*,0,
O=[N+]([O-])c1ccc(N2CCN(c3ccc(O)cc3)CC2)cn1,6,5,41*,47*,62*,2,2,-1,13,.,PfG6PD confirm=38
N#Cc1c(-c2cccnc2)c2c([nH]c1=S)CCCC2,31,6,33*,50*,58,-1,51*,-7,86*,-2,
C/C(=N\NC(=O)c1cccc(N/N=C(\C)c2cc(O)ccc2O)c1)c1cc(O)ccc1O,-9,-8,40*,45*,26,-1,42*,-3,12,4,
FC(F)(F)c1ccccc1NC(=S)NN=C1CCCCCC1,4,-38,39*,20,-8,-1,-23,-1,.,.,HKDC1 act conf=-30
O=C(O)CCCCCn1c(SCC(=O)N2CCCC2)nc2ccsc2c1=O,27,-13,-5,5,-14,3,.,.,.,.,
COCc1cc(C2C(C(=O)c3ccco3)=C(O)C(=O)N2CCOCCO)ccc1O (stereo not given),12,35*,43*,-4,5,-6,-20,6,.,.,HKDC1 act conf=-40*
CCCCc1nn(-c2cc(Cl)ccc2OC)c2c1C(=O)CCC2,-14,-1,2,-5,4,-2,.,.,.,.,
Cc1ccc(S(=O)(=O)N2CCC(C(=O)OCc3c(C)noc3C)CC2)cc1C,.,-5,.,-5,3,15,.,.,.,.,
Cc1cc(SCC(=O)N/N=C/c2ccc(O)c(O)c2O)c(C)cc1Br,9,45*,53*,20,-5,39,22,-8,.,.,HKDC1 act conf=8
NS(=O)(=O)c1ccc(CNC(=S)Nc2ccc(F)c(Cl)c2)cc1,9,-4,-4,-5,34,-3,.,.,.,.,
SMILES,SUMO HTRF inh,HKDC1 inhibitor,PfM18AAP inh-1,APOBEC3G inh,PfGluPho inh,A3A deaminase,PfM18AAP inh-2,CTSL1 confirm,A3G conf,UDG A3G counter,others
Nc1cc(S(=O)(=O)c2ccc(N3CCCCC3)c(N)c2)ccc1N1CCCCC1,.,.,.,.,-24,.,.,.,.,.,
CC1(C)CC(=O)C=C(NNC(=O)c2cccnc2)C1,-22,1,18,1,-6,-2,.,.,.,.,
Cc1nc2ccccc2c(=O)n1/N=C/c1ccc(O)c(O)c1O,77,15,47*,60,92*,66,6,5,.,.,PfG6PD confirm=101*;Diaphorase 10uM=97*;Diaph ctr 30uM=96*
O=C(Nc1nc(-c2ccccn2)cs1)Nc1ccc(F)cc1F,8,-4,48*,60*,57,2,0,2,68*,-5,
Cc1cc(NC(=O)COC(=O)c2oc3c(ccc4ccccc43)c2C)no1,22,17,-3,-4,-19,0,.,.,.,.,
Oc1ccc(/C=N/NC(=S)Nc2cccnc2)c(O)c1O,?,10,62*,.,80*,.,34*,2,.,.,PfG6PD confirm=67*;Diaphorase 10uM=55*;Diaph ctr 30uM=80*
COCCn1nnnc1C(c1cccs1)N1CCCC(C)C1 (stereo not given),-5,-6,1,-8,-3,0,.,.,.,.,
CC1(C)Cc2c(c(N3CCOCC3)nc3sc(C(=O)N4CCCCC4)c(N)c23)CO1,15,7,33*,47*,68*,0,-6,2,28*,4,PfG6PD confirm=15
O=C(Nc1cccc(Cl)c1)Nc1ccccc1C(=O)O,28,2,13,-1,29,-14,.,.,.,.,
COc1ccc2c(c1)c(=O)oc1cc(OCC(=O)NC3CCCCC3)ccc12,30,8,-10,5,-12,37,.,.,.,.,

# Assay outcomes from PubChem BioAssay.
